{
  "source": "ChEMBL document CHEMBL4316611",
  "about": "“Design, synthesis and evaluation of novel (S)-tryptamine derivatives containing an allyl group and an aryl sulfonamide unit as anticancer agents” (Bioorg Med Chem Lett, 2019)",
  "key": {"HepG2 [1]": {"system": "HepG2", "assay": "Induction of apoptosis in human HepG2 cells assessed as necrotic cells level at 10 uM incubated for 48 hrs by Annexin V-FITC/propidium iodide staining based flow cytometry (reference value: 0.53%)", "format": "functional"}, "HepG2 [2]": {"system": "HepG2", "assay": "Induction of apoptosis in human HepG2 cells assessed as viable cells level at 30 uM incubated for 48 hrs by Annexin V-FITC/propidium iodide staining based flow cytometry (reference value: 94.56%)", "format": "functional"}, "HepG2 [3]": {"system": "HepG2", "assay": "Inhibition of colony formation in human HepG2 cells at 7.5 uM incubated for 14 days by Giemsa staining based assay", "format": "functional", "settings": "HepG2, 336 h", "procedure,_shortened": "(§1)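 Colony formation assay: cells exposed at 0, 2.5, 5 and 7.5 μM for 2 weeks. Colonies imaged and quantified by image analysis. Inhibition rate expressed as mean ± SD against control.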"}, "HepG2 [4]": {"system": "HepG2", "assay": "Induction of cell cycle arrest in human HepG2 cells assessed as accumulation at G1 phase incubated for 24 hrs by propidium iodide staining based flow cytometry", "format": "functional"}, "HepG2 [5]": {"system": "HepG2", "assay": "Induction of apoptosis in human HepG2 cells assessed as late apoptotic cells level at 30 uM incubated for 48 hrs by Annexin V-FITC/propidium iodide staining based flow cytometry (reference value: 2.02%)", "format": "functional"}, "HepG2 [6]": {"system": "HepG2", "assay": "Induction of apoptosis in human HepG2 cells assessed as necrotic cells level at 20 uM incubated for 48 hrs by Annexin V-FITC/propidium iodide staining based flow cytometry (reference value: 0.53%)", "format": "functional"}, "HepG2 [7]": {"system": "HepG2", "assay": "Induction of apoptosis in human HepG2 cells assessed as necrotic cells level at 30 uM incubated for 48 hrs by Annexin V-FITC/propidium iodide staining based flow cytometry (reference value: 0.53%)", "format": "functional"}, "HepG2 [8]": {"system": "HepG2", "assay": "Induction of apoptosis in human HepG2 cells assessed as viable cells level at 20 uM incubated for 48 hrs by Annexin V-FITC/propidium iodide staining based flow cytometry (reference value: 94.56%)", "format": "functional"}, "HepG2 [9]": {"system": "HepG2", "assay": "Induction of apoptosis in human HepG2 cells assessed as early apoptotic cells level at 10 uM incubated for 48 hrs by Annexin V-FITC/propidium iodide staining based flow cytometry (reference value: 2.89%)", "format": "functional"}, "HepG2 [10]": {"system": "HepG2", "assay": "Induction of apoptosis in human HepG2 cells assessed as viable cells level at 10 uM incubated for 48 hrs by Annexin V-FITC/propidium iodide staining based flow cytometry (reference value: 94.56%)", "format": "functional"}, "HepG2 [11]": {"system": "HepG2", "assay": "Induction of cell cycle arrest in human HepG2 cells assessed as accumulation at G1 phase at 15 uM incubated for 24 hrs by propidium iodide staining based flow cytometry (reference value: 39.79%)", "format": "functional"}, "CNE": {"system": "CNE", "assay": "Cytotoxicity in human CNE1 cells assessed as reduction in cell viability incubated for 48 hrs by MTT assay", "format": "functional, cell-based", "procedure,_shortened": "(§2)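 MTT viability assay; cells exposed continuously to compounds for 48 h. IC50 values reported as mean ± SD. Cisplatin served as positive control.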"}, "HepG2 [12]": {"system": "HepG2", "assay": "Induction of apoptosis in human HepG2 cells assessed as late apoptotic cells level at 20 uM incubated for 48 hrs by Annexin V-FITC/propidium iodide staining based flow cytometry (reference value: 2.02%)", "format": "functional"}, "HepG2 [13]": {"system": "HepG2", "assay": "Cytotoxicity in human HepG2 cells assessed as reduction in cell viability incubated for 48 hrs by MTT assay", "format": "functional, cell-based", "settings": "HepG2, 48 h", "procedure,_shortened": "as §2"}, "A549": {"system": "A549", "assay": "Cytotoxicity in human A549 cells assessed as reduction in cell viability incubated for 48 hrs by MTT assay", "format": "functional, cell-based", "settings": "A549, 48 h", "procedure,_shortened": "as §2"}, "HeLa": {"system": "HeLa", "assay": "Cytotoxicity in human HeLa cells assessed as reduction in cell viability incubated for 48 hrs by MTT assay", "format": "functional, cell-based", "procedure,_shortened": "as §2"}, "HepG2 [14]": {"system": "HepG2", "assay": "Induction of cell cycle arrest in human HepG2 cells assessed as accumulation at G1 phase at 35 uM incubated for 24 hrs by propidium iodide staining based flow cytometry (reference value: 39.79%)", "format": "functional"}, "HepG2 [15]": {"system": "HepG2", "assay": "Induction of apoptosis in human HepG2 cells assessed as early apoptotic cells level at 20 uM incubated for 48 hrs by Annexin V-FITC/propidium iodide staining based flow cytometry (reference value: 2.89%)", "format": "functional"}, "HepG2 [16]": {"system": "HepG2", "assay": "Induction of cell cycle arrest in human HepG2 cells assessed as accumulation at G1 phase at 25 uM incubated for 24 hrs by propidium iodide staining based flow cytometry (reference value: 39.79%)", "format": "functional"}, "HepG2 [17]": {"system": "HepG2", "assay": "Induction of apoptosis in human HepG2 cells assessed as late apoptotic cells level at 10 uM incubated for 48 hrs by Annexin V-FITC/propidium iodide staining based flow cytometry (reference value: 2.02%)", "format": "functional"}, "HepG2 [18]": {"system": "HepG2", "assay": "Inhibition of colony formation in human HepG2 cells incubated for 14 days by Giemsa staining based assay", "format": "functional, cell-based", "procedure,_shortened": "as §1"}, "HepG2 [19]": {"system": "HepG2", "assay": "Induction of apoptosis in human HepG2 cells assessed as early apoptotic cells level at 30 uM incubated for 48 hrs by Annexin V-FITC/propidium iodide staining based flow cytometry (reference value: 2.89%)", "format": "functional"}},
  "data": [
    {"smiles": "C=CC[C@@H](Cc1c[nH]c2ccccc12)NS(=O)(=O)c1c(C(C)C)cc(C(C)C)cc1C(C)C", "values": [
      {"measurement": "Activity", "setting": "HepG2 [1]", "value": 0.69, "unit": "%"},
      {"measurement": "Activity", "setting": "HepG2 [2]", "value": 25.38, "unit": "%"},
      {"measurement": "inhibition at 7.5 µM", "setting": "HepG2 [3]", "value": 95, "unit": "%"},
      {"measurement": "Activity", "setting": "HepG2 [4]", "value": "Dose-dependent effect"},
      {"measurement": "Activity", "setting": "HepG2 [5]", "value": 20.25, "unit": "%"},
      {"measurement": "Activity", "setting": "HepG2 [6]", "value": 0.75, "unit": "%"},
      {"measurement": "Activity", "setting": "HepG2 [7]", "value": 0.91, "unit": "%"},
      {"measurement": "Activity", "setting": "HepG2 [8]", "value": 73.08, "unit": "%"},
      {"measurement": "Activity", "setting": "HepG2 [9]", "value": 6.63, "unit": "%"},
      {"measurement": "Activity", "setting": "HepG2 [10]", "value": 89.7, "unit": "%"},
      {"measurement": "Activity", "setting": "HepG2 [11]", "value": 44.89, "unit": "%"},
      {"measurement": "IC50", "setting": "CNE", "value": 18.3, "unit": "µM"},
      {"measurement": "Activity", "setting": "HepG2 [12]", "value": 4.85, "unit": "%"},
      {"measurement": "IC50", "setting": "HepG2 [13]", "value": 16.5, "unit": "µM"},
      {"measurement": "IC50", "setting": "A549", "value": 18.7, "unit": "µM"},
      {"measurement": "IC50", "setting": "HeLa", "value": 16.5, "unit": "µM"},
      {"measurement": "Activity", "setting": "HepG2 [14]", "value": 53.35, "unit": "%"},
      {"measurement": "Activity", "setting": "HepG2 [15]", "value": 21.29, "unit": "%"},
      {"measurement": "Activity", "setting": "HepG2 [16]", "value": 48.82, "unit": "%"},
      {"measurement": "Activity", "setting": "HepG2 [17]", "value": 2.96, "unit": "%"},
      {"measurement": "inhibition", "setting": "HepG2 [18]", "value": "Dose-dependent effect"},
      {"measurement": "Activity", "setting": "HepG2 [19]", "value": 53.46, "unit": "%"}
    ]}
  ]
}
